This note sets out measurements from ChEMBL document CHEMBL2021823, “Antiproliferative acetogenins from a Uvaria sp. from the Madagascar dry forest” (J Nat Prod, 2012).

For one test, the system named is A2780. The test is described as follows: Antiproliferative activity against human A2780 cells after 2 days by Alamar blue assay. As to conditions: A2780, 48 h.
The next test relates to A2058. Description: Antiproliferative activity against human A2058 cells after 96 hrs by CellTiter-Glo assay. It is filed as functional, cell-based. As to conditions: A2058, 96 h. The essentials:
(§1)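 A2058 melanoma and H522 lung cancer cell lines, run at Eisai by procedures similar to those used for the H460 line; activity reported as IC50.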
For orientation: In ATP-based viability assays light output follows the ATP content of the culture.

For a further test, the system named is NCI-H522. The test is described as follows: Antiproliferative activity against human NCI-H522 cells after 96 hrs by CellTiter-Glo assay. It is filed as functional, cell-based. As to conditions: NCI-H522, 96 h. The procedure, abridged: as §1

The structures appear in SMILES notation. Where only a bound is given, the exact number is not on record here.

As usually defined, the IC50 is the midpoint of a concentration-inhibition curve.

As to `CCCCCCCCCCCCC[C@H](O)[C@@H]1CC[C@@H]([C@H]2CC[C@H]([C@@H](O)CCCC(O)CCCCCC3=C[C@H](C)OC3=O)O2)O1` (relative stereo), the IC50 was 6.4 µM in the test with A2780, 6.6 µM in the test with A2058 and under 10 µM with NCI-H522.

For the compound `CCCCCCCCCCC[C@H](O)[C@@H]1CC[C@@H]([C@H]2CC[C@H]([C@@H](O)CCCCCCCC[C@H](O)CCC3=C[C@H](C)OC3=O)O2)O1` (relative stereo), the concentration for half-maximal inhibition (IC50) in the test with A2780 is 8.8 µM; with A2058, 7.2 µM; in the test with NCI-H522, under 10 µM.
